Assay results from the array DNA melting data of Ke et al. (doi:10.1101/2024.01.08.574731).

What was measured:
[1] = folding enthalpy; higher = less favourable; fluorescence melt of hairpins on a sequencing array, two-state fit; settings: sodium 0.088 M
Method in brief: (§1)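 Melting temperature and folding enthalpy were derived from bootstrapped two-state fits. The fitted temperatures were raised by 9.35 °C to agree with UV melts, and four replicates were combined by inverse variance. The underlying data were Cy3 fluorescence images of library hairpins, with annealed Cy3 and quencher oligos, on a sequenced MiSeq flow cell in 50 mM Na-HEPES pH 8.0, 25 mM NaCl, taken in 2.5 °C steps up to 60 °C, normalised to pre-quench Cy3 and to control constructs.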

[2] = melting temperature; fluorescence melt of hairpins on a sequencing array, two-state fit, raised by 9.35 °C to match UV melts; settings: sodium 0.088 M
Method in brief: as §1

Row | Sequence | folding enthalpy [1] [kcal/mol] | Tm [2] [°C]
1 | GGGTCCGAAAGGAACCCC ((((((....)))..))) | -13.9 | 61.7
2 | GACAATGAAAATTGTC ((((((....)))))) | -31.3 | 51.6
3 | GCGATCGGAAACGATTGC ((.((((....)))).)) | -43.5 | 56.3
4 | GCCCCCGAAAGGGTTGGC ((((((....)))..))) | -18 | 52.6
5 | AGTCCGAAAGGACT (((((....))))) | -18.7 | 68.1
6 | GCAGTCGGAAACGATTGC (((.(((....))).))) | -43.6 | 54.4
7 | GCGAGTCGAAAGACCCGC (((.(((....))).))) | -48.2 | 57.3
8 | GAATGCGAAAGCAAATTC ((((((....)))..))) | -18.9 | 33.6
9 | GTGTCCGGAAACAGACAC (((((.(....).))))) | -30.1 | 44.9
10 | GATCTCTAGGAGATC ((((((...)))))) | -39.1 | 52.9
11 | GCGCGCGAAAGCGGCCGC ((((((....)))..))) | -15.3 | 59
12 | GGACTCGAAAGAGTATCC ((((((....)))..))) | -13.8 | 33.3
13 | GCTCCTCGAAAGAGAAGC (((.(((....))).))) | -29.4 | 46.1
14 | GATCTAAGCTAGATC ((((((...)))))) | -21.5 | 39.5
15 | GTCCCAGCGAAAGCTGAC (((..(((....)))))) | -8.81 | 22.4
16 | GGCCTCGGAAACGAAGCC (((.(((....))).))) | -30.8 | 47.8
17 | GGGTGGACGAAAGTCCCC (((..(((....)))))) | -12.4 | 49.7
18 | GATTTCCGAAAGGATATC (((.(((....))).))) | -24.6 | 42
19 | GCACTCGAAAGAGAATGC ((((((....)))..))) | -24.6 | 35.1
20 | GAGTGAGGAAACTTACTC ((((.((....)).)))) | -28 | 38.1
21 | GAGAGCGAAAGCTTTCTC ((((((....)))..))) | -21.4 | 46.6
22 | GCAGGACGAAAGTCTGC (((.(((....)))))) | -31.7 | 58.4
23 | GGGGACCCGAAAGGGCCC (((..(((....)))))) | -16.4 | 62.3

Row | Sequence | folding enthalpy [1] [kcal/mol] | Tm [2] [°C]
24 | GCTTACCGAAAGGTCAGC (((.(((....))).))) | -27.8 | 50.3
25 | CGACAGAAATGTCG (((((....))))) | -26.1 | 52.9
26 | GATCTGGCACCAGATC ((((((....)))))) | -41.3 | 55.1
27 | GATGTCGCGAAAGCGATC (((..(((....)))))) | -8.5 | 31.1
28 | GCAAAGGCGAAAGCCTGC (((..(((....)))))) | -14.9 | 54.6
29 | GAGGGGGGAAACCTCCTC ((((.((....)).)))) | -33.7 | 51.4
30 | GATCCGGTCACGGATC ((((((....)))))) | -34.7 | 69.3
31 | GTCACCCGAAAGGGGAC (((.(((....)))))) | -20.1 | 55
32 | GGAGTCGAAAGACATTCC ((((((....)))..))) | -12.7 | 27.9
33 | GATCTGGTTCCAGATC ((((((....)))))) | -47.1 | 53.5
34 | GTATACGGAAACGTATGC (.(((((....))))).) | -24.5 | 46.4
35 | GTGTGCGGAAACGTACAC ((((.((....)).)))) | -40.2 | 56.2
36 | GGGTTGGGAAACCGATCC ((.(.((....)).).)) | -16.3 | 40.3
37 | GGCAGTGGAAACGCTGCC (((((.(....).))))) | -42.3 | 62.7
38 | GGGCACGGAAACACGCCC ((((..(....)..)))) | -30.7 | 46.2
39 | GCTTTTCGAAAGAACAGC (((.(((....))).))) | -31.8 | 42.8
40 | GGCCCATCGAAAGATGCC (((..(((....)))))) | -12.4 | 34.6
41 | GCCCCGCGAAAGCCAGGC (((..((....))..))) | -20.8 | 44.8
42 | GTGATCGGAAACGGTTAC ((.(.((....)).).)) | -29.9 | 31.9
43 | GGTTAACGAAAGTTACC (((.(((....)))))) | -21.9 | 43.9
44 | GATCGCCCTCGCGATC ((((((....)))))) | -27.9 | 67.5
45 | GCGGTAGGAAACCACCGC (((((.(....).))))) | -36.8 | 57.3
46 | GATGTGGGAAACCACACC (.(((((....))))).) | -14.1 | 39
